The results in this text go back to ChEMBL document CHEMBL3227992, “Glycerides as prodrugs. 1. Synthesis and antiinflammatory activity of 1,3-bis(alkanoyl)-2-(O-acetylsalicyloyl)glycerides (aspirin triglycerides)” (J Med Chem, 1979).

Active and inactive are the calls of the source. The rule behind the calls is not given here.

Usually inhibition in vivo stands for the drop in the measured response relative to a control, in per cent.

Data set [1] relates to Rattus norvegicus. The data set can be described thus: Antiinflammatory activity in Sprague-Dawley rat assessed as inhibition of carrageenin-induced hind paw swelling at 444 umol/kg, po administered 2 hrs prior to carrageenin challenge measured after 3 hrs by volumetric transducer analysis relative to aspirin. The format is functional. In outline: (§1)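 Male Sprague-Dawley rats (170-200 g) were fasted overnight with water ad libitum. Compounds were suspended in 0.5% (w/v) methylcellulose with a drop of Tween 80 and given orally 2 h before a subplantar injection of 0.1 mL of 1.5% carrageenin. Paw volume was read before and 3 h after injection by immersion in a mercury vessel linked to a volumetric transducer and polygraph.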
Background: In the carrageenan paw model, swelling and tenderness develop within hours.

Data set [2] concerns Rattus norvegicus. The data set can be described thus: Ulcerogenicity in Sprague-Dawley rat assessed as gastric lesions at 444 umol/kg, po. The format is toxicity, organism-based, Stomach. As to conditions: in vivo. The procedure, abridged:
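Rats were fasted overnight and dosed orally with compound in 0.5% methylcellulose plus Tween 80. Stomachs were examined for gastric lesions by the Brodie and Hansen method. Lesion incidence counted animals with a lesion of 1 mm or longer, expressed relative to plain aspirin.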

The subject of data set [3] is Rattus norvegicus. The data set can be described thus: Antiinflammatory activity in Sprague-Dawley rat assessed as inhibition of carrageenin-induced hind paw swelling at 394 umol/kg, po administered 2 hrs prior to carrageenin challenge measured after 3 hrs by volumetric transducer analysis relative to aspirin. The format is functional. The procedure, abridged:
as §1

Data set [4] deals with Rattus norvegicus. The data set can be described thus: Antiinflammatory activity in Sprague-Dawley rat assessed as inhibition of carrageenin-induced hind paw swelling at 273 umol/kg, po administered 2 hrs prior to carrageenin challenge measured after 3 hrs by volumetric transducer analysis relative to aspirin. The format is functional. The procedure, abridged: as §1
The subject of data set [5] is Plasma. Description: Prodrug conversion in rat plasma assessed as salicylate level at 594 umol/kg, po measured after 15 mins. The format is ADME, organism-based. To be noted: in vivo, 0.25 h. The procedure, abridged: (§2)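 Rats were dosed orally, with the glyceride given as an emulsion. Plasma salicylate was followed from 15 min to 24 h after dosing and reported as mean levels. Absorption was estimated by comparing mean areas under the plasma salicylate curves with those after aspirin.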

Data set [6] concerns Plasma. Description: Prodrug conversion in rat plasma assessed as salicylate level at 594 umol/kg, po measured after 24 hrs. The format is ADME, organism-based. As to conditions: in vivo. In outline:
as §2

Data set [7] relates to Rattus norvegicus. Description: Antiinflammatory activity in Sprague-Dawley rat assessed as inhibition of carrageenin-induced hind paw swelling at 323 umol/kg, po administered 2 hrs prior to carrageenin challenge measured after 3 hrs by volumetric transducer analysis relative to aspirin. The format is functional. The procedure, abridged:
as §1

Data set [8] has as its system Plasma. The data set can be described thus: Prodrug conversion in rat plasma assessed as salicylate level at 1192 umol/kg, po administered as emulsified solution measured after 1 to 6 hrs. The format is ADME, organism-based. To be noted: in vivo. The procedure, abridged:
as §2

For data set [9], the system named is Plasma. The data set can be described thus: Prodrug conversion in rat plasma assessed as salicylate level at 1192 umol/kg, po administered as emulsified solution measured after 24 hrs. The format is ADME, organism-based. As to conditions: in vivo. In outline: as §2
The subject of data set [10] is Rattus norvegicus. Description: Antipyretic activity against yeast-induced fever in rat assessed as delay in onset of activity at 1068 umol/kg, po relative to aspirin. The format is functional, organism-based.
Data set [11] relates to Rattus norvegicus. Description: Antipyretic activity against yeast-induced fever in rat assessed as prolonged duration of action at 1068 umol/kg, po relative to aspirin. The format is functional, organism-based.
A short description of data set [12]: Drug absorption in rat at 1192 umol/kg, po administered as emulsified solution. The format is ADME, organism-based. To be noted: in vivo, read-out: Drug absorption. In outline:
as §2

`CCCC(=O)OCC(COC(=O)CCC)OC(=O)c1ccccc1OC(C)=O`: the inhibition in vivo at 444 µmol/kg with Rattus norvegicus [1] stood at 92%. The Activity entry with Rattus norvegicus [2] was “Non-toxic”.
Take `CCCCCCCC(=O)OCC(COC(=O)CCCCCCC)OC(=O)c1ccccc1OC(C)=O`: the inhibition in vivo at 394 µmol/kg in the data set with Rattus norvegicus [3] stood at 60%.
Turning to `CC(=O)OCC(COC(C)=O)OC(=O)c1ccccc1OC(C)=O`, the inhibition in vivo at 444 µmol/kg with Rattus norvegicus [1] is 48%. Also, in the data set on Rattus norvegicus [2], the Activity entry is recorded as “Toxic”.
Consider `CCCCCCCCCCCCCCCC(=O)OCC(COC(=O)CCCCCCCCCCCCCCC)OC(=O)c1ccccc1OC(C)=O`, for which the inhibition in vivo at 273 µmol/kg in the data set on Rattus norvegicus [4] stood at 12%.
Consider `CC(=O)Oc1ccccc1C(=O)O` [ASPIRIN], for which the Activity entry with Rattus norvegicus [2] is reported as “Toxic”. Further, the Drug metabolism in the data set with Plasma [5] was 196 µg/mL; with Plasma [6], 24 µg/mL.
Consider `CCCCCCCCCCCC(=O)OCC(COC(=O)CCCCCCCCCCC)OC(=O)c1ccccc1OC(C)=O`, for which the inhibition in vivo at 323 µmol/kg in the data set with Rattus norvegicus [7] is 44%.
On to `CCCCCCCCCC(=O)OCC(COC(=O)CCCCCCCCC)OC(=O)c1ccccc1OC(C)=O`, for which the inhibition in vivo at 444 µmol/kg with Rattus norvegicus [1] came to 80%. Moreover, in the data set with Rattus norvegicus [2], the Activity entry is listed as “Non-toxic”. Moreover, the Drug metabolism was found to be 219 µg/mL with Plasma [8] and 61 µg/mL in the data set on Plasma [9]. Also, the outcome in the data set on Rattus norvegicus [10] and in the data set with Rattus norvegicus [11] was Active. In [12], the Fa is 100%.
